Source: ChEMBL document CHEMBL5058577, “EUbOPEN Chemogenomics Library 2 (Multiplex)” (2022)

Tested on: HEK-293T
Assay: Multiplex assay against HEK293T
Type: toxicity, cell-based
Details: human
Summary of the method: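 Cells were classed with CellPathfinder machine-learning gating, first as Hoechst high-intensity objects or normal cells, then (normal cells) as healthy, pyknosed or fragmented nuclei, and finally (pyknosed cells) as mitotic or apoptotic. Staining of live cells at seeding used Hoechst33342, BioTracker Green Microtubule Cytoskeleton Dye, MitoTracker Red and Annexin V Alexa Fluor 680, with imaging on a CQ1 microscope at 37°C and 5% CO2 after compound addition. Tubulin, mitochondrial-mass and membrane-permeability phenotypes are per cents of healthy-nucleus cells.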

[1] = 12 h, 1 µM, compound concentration 1 uM, replicate 1
[2] = 12 h, 1 µM, compound concentration 1 uM, replicate 2
[3] = 12 h, 10 µM, compound concentration 10 uM, replicate 1
[4] = 12 h, 10 µM, compound concentration 10 uM, replicate 2
[5] = 24 h, 1 µM, compound concentration 1 uM, replicate 1
[6] = 24 h, 1 µM, compound concentration 1 uM, replicate 2
[7] = 24 h, 10 µM, compound concentration 10 uM, replicate 1
[8] = 24 h, 10 µM, compound concentration 10 uM, replicate 2
[9] = 48 h, 1 µM, compound concentration 1 uM, replicate 1
[10] = 48 h, 1 µM, compound concentration 1 uM, replicate 2
[11] = 48 h, 10 µM, compound concentration 10 uM, replicate 1
[12] = 48 h, 10 µM, compound concentration 10 uM, replicate 2

## N[C@@]1(C(=O)O)CO[C@H]2[C@H](C(=O)O)[C@H]21 [LY-379268]
[1]
  Population Apoptotic (%): 40%
  Population Fragmented Nuclei (%): 6%
  Population Healthy Nuclei (%): 81%
  Population Hoechst High Intensity Objects (%): 5%
  Population Membrane Permeable-Phenotype (%): 0%
  Population Mitochondria Different-Phenotype (%): 38%
  Population Mitotic Cells (%): 60%
  Population Normal (%): 94%
  Population Pyknosed Nuclei (%): 12%
  Population Tubulin-Different-Phenotype (%): 26%
  Total Cell Count: 396
[2]
  Population Apoptotic (%): 42%
  Population Healthy Nuclei (%): 80%
  Population Hoechst High Intensity Objects (%): 10%
  Population Membrane Permeable-Phenotype (%): 1%
  Population Mitochondria Different-Phenotype (%): 57%
  Population Mitotic Cells (%): 57%
  Population Normal (%): 89%
  Population Tubulin-Different-Phenotype (%): 18%
  Total Cell Count: 411
[3]
  Population Apoptotic (%): 27%
  Population Fragmented Nuclei (%): 10%
  Population Healthy Nuclei (%): 78%
  Population Hoechst High Intensity Objects (%): 8%
  Population Membrane Permeable-Phenotype (%): 0%
  Population Mitochondria Different-Phenotype (%): 33%
  Population Mitotic Cells (%): 72%
  Population Normal (%): 91%
  Population Pyknosed Nuclei (%): 10%
  Population Tubulin-Different-Phenotype (%): 31%
  Total Cell Count: 437
[4]
  Population Apoptotic (%): 52%
  Population Fragmented Nuclei (%): 8%
  Population Healthy Nuclei (%): 79%
  Population Hoechst High Intensity Objects (%): 7%
  Population Mitochondria Different-Phenotype (%): 51%
  Population Mitotic Cells (%): 47%
  Population Normal (%): 92%
  Population Pyknosed Nuclei (%): 12%
  Population Tubulin-Different-Phenotype (%): 18%
  Total Cell Count: 380
[5]
  Population Apoptotic (%): 30%
  Population Fragmented Nuclei (%): 8%
  Population Healthy Nuclei (%): 79%
  Population Hoechst High Intensity Objects (%): 2%
  Population Membrane Permeable-Phenotype (%): 0%
  Population Mitochondria Different-Phenotype (%): 21%
  Population Mitotic Cells (%): 70%
  Population Normal (%): 97%
  Population Pyknosed Nuclei (%): 11%
  Population Tubulin-Different-Phenotype (%): 20%
  Total Cell Count: 517
[6]
  Population Apoptotic (%): 29%
  Population Fragmented Nuclei (%): 7%
  Population Healthy Nuclei (%): 83%
  Population Hoechst High Intensity Objects (%): 7%
  Population Mitochondria Different-Phenotype (%): 31%
  Population Normal (%): 92%
  Population Pyknosed Nuclei (%): 9%
  Population Tubulin-Different-Phenotype (%): 13%
  Total Cell Count: 481
[7]
  Population Apoptotic (%): 36%
  Population Fragmented Nuclei (%): 10%
  Population Healthy Nuclei (%): 79%
  Population Hoechst High Intensity Objects (%): 6%
  Population Membrane Permeable-Phenotype (%): 0%
  Population Mitochondria Different-Phenotype (%): 24%
  Population Mitotic Cells (%): 63%
  Population Normal (%): 93%
  Population Pyknosed Nuclei (%): 9%
  Population Tubulin-Different-Phenotype (%): 15%
  Total Cell Count: 551
[8]
  Population Apoptotic (%): 43%
  Population Fragmented Nuclei (%): 8%
  Population Healthy Nuclei (%): 82%
  Population Hoechst High Intensity Objects (%): 8%
  Population Mitochondria Different-Phenotype (%): 39%
  Population Mitotic Cells (%): 56%
  Population Normal (%): 91%
  Total Cell Count: 470
[9]
  Population Apoptotic (%): 26%
  Population Fragmented Nuclei (%): 13%
  Population Healthy Nuclei (%): 79%
  Population Hoechst High Intensity Objects (%): 3%
  Population Membrane Permeable-Phenotype (%): 1%
  Population Mitochondria Different-Phenotype (%): 15%
  Population Mitotic Cells (%): 73%
  Population Normal (%): 97%
  Population Pyknosed Nuclei (%): 6%
  Population Tubulin-Different-Phenotype (%): 9%
  Total Cell Count: 866
[10]
  Population Apoptotic (%): 33%
  Population Fragmented Nuclei (%): 10%
  Population Healthy Nuclei (%): 81%
  Population Hoechst High Intensity Objects (%): 7%
  Population Membrane Permeable-Phenotype (%): 0%
  Population Mitochondria Different-Phenotype (%): 22%
  Population Mitotic Cells (%): 66%
  Population Normal (%): 92%
  Population Pyknosed Nuclei (%): 7%
  Population Tubulin-Different-Phenotype (%): 14%
  Total Cell Count: 611
[11]
  Population Apoptotic (%): 24%
  Population Fragmented Nuclei (%): 16%
  Population Healthy Nuclei (%): 75%
  Population Hoechst High Intensity Objects (%): 4%
  Population Membrane Permeable-Phenotype (%): 1%
  Population Mitochondria Different-Phenotype (%): 18%
  Population Mitotic Cells (%): 75%
  Population Normal (%): 95%
  Population Pyknosed Nuclei (%): 7%
  Population Tubulin-Different-Phenotype (%): 10%
  Total Cell Count: 781
[12]
  Population Apoptotic (%): 25%
  Population Fragmented Nuclei (%): 11%
  Population Healthy Nuclei (%): 80%
  Population Membrane Permeable-Phenotype (%): 0%
  Population Mitochondria Different-Phenotype (%): 19%
  Population Tubulin-Different-Phenotype (%): 9%
  Total Cell Count: 689
